Sampled rows, rich in hits. Any-hit rate of the full collection: about 3%.
M4 PAM: positive allosteric modulators of human muscarinic M4 receptor | CHO-K1 hM4/Gqi5, Fluo-8 calcium fluorescence, ACh EC20; 0% = ACh EC20, 100% = maximal ACh | activation, % at 3 µM | 360,000 tested, 0.4% active | AID 624126;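 active means activation above its plate's cutoff, the mean activation of sample wells plus 3 SD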
Target sequence (P08173 whole entry, looked up): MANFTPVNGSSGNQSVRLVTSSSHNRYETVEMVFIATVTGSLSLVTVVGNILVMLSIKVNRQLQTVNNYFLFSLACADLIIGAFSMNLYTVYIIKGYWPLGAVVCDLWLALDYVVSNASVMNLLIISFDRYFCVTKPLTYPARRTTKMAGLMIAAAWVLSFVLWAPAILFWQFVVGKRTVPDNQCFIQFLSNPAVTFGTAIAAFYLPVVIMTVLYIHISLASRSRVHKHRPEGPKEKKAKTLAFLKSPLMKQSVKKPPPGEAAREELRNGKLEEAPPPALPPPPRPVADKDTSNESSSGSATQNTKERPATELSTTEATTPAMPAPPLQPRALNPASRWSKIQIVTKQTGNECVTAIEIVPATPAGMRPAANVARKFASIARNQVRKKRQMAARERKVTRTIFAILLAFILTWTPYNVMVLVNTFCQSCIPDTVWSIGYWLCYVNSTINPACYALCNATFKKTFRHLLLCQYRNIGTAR
TAAR1 agonist: human TAAR1 agonism; Q96RJ0; CHO RD-HGA16 TAAR1, Fluo-8 calcium fluorescence; vehicle wells 0%, saturating PEA agonist 100%; activation, % at 3 µM; 360,000 tested, 0.99% active;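 active means activation above the mean activation of all test compounds in the run plus 3 SD, cut at about 38% in these data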
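System: CHO-derived RD-HGA16 cells with stable Gα16 and human TAAR1 / Times: 17-24 h plating, Fluo-8 75 min 37 °C, 30 min RT / Technique: calcium-sensitive Fluo-8 signal, excitation 470-495, emission 515-575 nm / Measure: % activation relative to PEA EC100 response / Benchmarks: DMSO and PEA EC100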
CHRM4 antagonist: antagonists of human muscarinic M4 receptor (CHRM4); P08173; 360,000 tested, 0.73% active; CHO-hM4 cells, ACh EC80, Fluo-8 calcium fluorescence; inhibition, % at 3 µM;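 active means inhibition above its plate's cutoff, the mean inhibition of sample wells plus 3 SD, cut at about 27% in these data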;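 further: 0% = acetylcholine EC80 with DMSO and 100% = DMSO without agonist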
TAAR1 antag: human TAAR1 antagonism. CHO RD-HGA16 TAAR1, Fluo-8 calcium fluorescence, antagonist. inhibition, % at 3 µM. 360,000 tested, 1.5% active;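 active means inhibition above a per-plate cutoff, the mean inhibition of test compounds on that plate plus 3 SD, cut at about 49% in these data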;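 further: 0% = DMSO plus EC80 beta-PEA response and 100% = DMSO alone without agonist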
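Assay system: CHO-derived RD-HGA16 cells stably expressing human TAAR1 plus Gα16. Timing: 140 s kinetic read after compound, 140 s after agonist. Technique: kinetic Fluo-8 calcium fluorescence measurement. Measure: % inhibition of agonist calcium response.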
CHRM4 agonist: agonists of human muscarinic M4 receptor (CHRM4); activation, % at 3 µM; CHO-K1 hM4/Gqi5, Fluo-8 calcium fluorescence; vehicle 0%, full acetylcholine response 100%; 360,000 tested, 0.14% active; P08173;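 active means activation above the run mean over all test wells plus 3 SD, cut at about 32% in these data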;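 further: peak over basal fluorescence ratio per well then scaled between controls; 0% = DMSO wells and 100% = acetylcholine at EC100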
Starred values were filed as active, the others as inactive; . = not tested or not shown.

SMILES	M4 PAM	TAAR1 agonist	CHRM4 antagonist	TAAR1 antag	CHRM4 agonist
Cc1ccc(N/C(SCc2ccccc2C)=C(/C#N)C(=O)NCc2ccco2)cc1C	-21	0	27*	64*	0
O=C(NC1CCCC1)c1sc(=S)n2c1[nH]c(=O)c1ccccc12	-1	23	-1	-2	1
Cc1cc2cc(CNC(=O)c3cccc([N+](=O)[O-])c3)ccc2n1C	-12	0	2	0	4
O=C(Nc1ccc(N2CCN(C(=O)c3ccccc3)CC2)c(Cl)c1)c1ccco1	-9	14	12	40	14
CN(c1ccccc1)S(=O)(=O)c1cccc(NC(=O)COc2cccc([N+](=O)[O-])c2)c1	-9	26	13	70*	27
COC(=O)C1=C(C)N(Cc2ccc(C(F)(F)F)cc2)C(=NCc2cc(OC)c(OC)c(OC)c2)NC1c1cccc(Cl)c1 (configuration not stated)	.	22	.	14	.
Cc1cccc(C(=O)Nc2ccc(C(=O)/C=C/c3ccncc3)cc2)c1	-13	18	33*	60*	17
C[C@@H]1CN([C@H](C)CO)C(=O)CCCn2nncc2CO[C@H]1CN(C)S(=O)(=O)c1cccc(F)c1	-2	1	-6	-1	1
O=C(c1ccc(Br)o1)N1CCN(c2ccccc2F)CC1	10	4	-2	-7	1
CCOC(=O)Cc1csc(NC(=O)c2ccc([N+](=O)[O-])cc2[N+](=O)[O-])n1	2	7	-2	-18	0
CCOc1ccccc1C(=O)N(C)Cc1cc2cc(OC)ccc2[nH]c1=O	5	0	-4	-4	4
COc1ccc(OC)c(NC(=O)N2CCCc3ccccc32)c1	3	-3	-2	-11	0
CCC1NC(=O)c2cccnc2-n2c1nc1ccc(F)cc1c2=O (configuration not stated)	2	3	-14	-22	0
CC1(CCc2ccc3c(c2)OCO3)NCCc2c1[nH]c1ccccc21 (configuration not stated)	-8	49*	4	10	25
Nc1ccn([C@@H]2O[C@H](C(=O)N[C@H](CO)c3ccccc3)[C@@H](O)[C@H]2O)c(=O)n1	10	4	-14	-10	1
CN(CC(=O)Nc1ccc(F)cc1)C(=O)c1cc(-c2ccco2)nc2ccccc12	0	11	-4	39	9
O=C(CSCC(=O)NN=Cc1ccccc1)NN=Cc1ccccc1	-1	31	9	-12	0
O=C(C[n+]1cc(-c2ccc(Cl)cc2)n2c1CCCCC2)c1ccccc1	-13	4	2	-25	1
Cc1c(Cl)cccc1NC(=O)CNC(=O)c1ccc2c(c1)OCCO2	22*	20	-40	-1	3
O=C(CN1CCN(Cc2ccc3c(c2)OCO3)CC1)Nc1ccc(N2CCOCC2)cc1	-9	12	-8	-4	0
COc1cc(NC(=O)COc2cc(O)c3c(c2)OC(C)(C)CC3=O)cc(OC)c1OC	-10	11	3	70*	31
Cc1cc2c(c(=O)n1CC1CCCO1)C(c1ccc3c(c1)OCO3)C(C#N)=C(N)O2 (configuration not stated)	15	-3	2	9	0
OCCN1CCN(CCCN2c3ccccc3Sc3ccc(C(F)(F)F)cc32)CC1	-6	14	-3	10	6
COc1ccc2[nH]c3c(N4CCC(O)(c5cccc(C(F)(F)F)c5)CC4)ncnc3c2c1	1	14	-6	51*	7
CCc1c(-c2ccc(Br)cc2)ncn1Cc1cccc(-c2ccccc2)c1	-17	1	50*	7	3
SMILES	M4 PAM	TAAR1 agonist	CHRM4 antagonist	TAAR1 antag	CHRM4 agonist
Cn1c(=O)c2c(-c3ccccc3)n(-c3ccccc3O)cc2n(C)c1=O	6	9	-3	6	1
CC(C)(C)N(Cc1ccccc1)C(=O)c1ccc2c(c1)OCCO2	-17	13	29*	7	3
Cc1ccccc1OCC(O)Cn1c(=N)n(Cc2ccccc2)c2ccccc21 (configuration not stated)	-28	33	27*	2	25
CCN1C(=O)[C@@H]2[C@@H]3CN(S(=O)(=O)c4ccc(C)cc4)[C@@H](c4ccccc4F)[C@@H]3C(=O)C[C@@H]2C1=O	8	2	-7	-4	1
O=C(NCC1CCN(Cc2ccc(F)cc2)CC1)C1CCCN(c2ncnc3c2nc2n3CCCCC2)C1 (configuration not stated)	-11	2	36*	-22	0
COc1ccccc1N(CC(=O)NCCSCc1ccccc1)S(=O)(=O)c1ccc(C)cc1	-9	-1	10	47	2
C[C@H](NC(=O)c1nc[nH]c1C(=O)NC1CCN(C(=O)OC(C)(C)C)CC1)C(=O)OCc1ccccc1	-2	9	5	56*	10
O=C(CCN=C1NS(=O)(=O)c2ccccc21)OCc1nnc(-c2ccc([N+](=O)[O-])cc2)o1	5	0	5	-10	2
CCOc1ccccc1-n1c(SCC(=O)N(CC)CC)nnc1-c1ccccn1	-6	4	-1	-19	1
CCN(CC)S(=O)(=O)c1ccc(C(=O)Nc2ccc(Cc3ccncc3)cc2)cc1	-18	21	8	56*	18
O=C(Nc1ccc(C(=O)NCCCN2CCN(c3ccc(F)cc3)CC2)cc1)C1=CSCCO1	1	45*	5	23	19
O=C(c1ccc(Cl)cc1)C1CCN(Cc2ccccc2)CC1	-14	-1	0	-24	1
Cc1cc(N/C(=N\S(=O)(=O)c2ccc(F)cc2F)c2ccccc2)no1	20*	2	-9	7	1
CCc1ccc(-c2cc(C)no2)cc1S(=O)(=O)NCCCN1CCN(c2ccccc2)CC1	-13	3	31*	32	25
Cc1cccc2cc3c(N)c(C(=O)N4CCc5ccccc54)sc3nc12	-7	31	19	55*	16
COc1ccc(/C=C2\SC(=O)NC2=S)cc1OC	-28	3	20	18	33*
CC(C)C[C@H]1CNC(=S)N1CC1CCN(CCCCc2ccccc2)CC1	-16	1	42*	-8	1
CC1(C)CN=C(NC2CCCCC2)S1	-14	9	43*	-5	1
COc1cccc(Cn2c(C(C)n3c(C)nc4ccccc43)nc3ccccc32)c1 (configuration not stated)	0	1	-17	16	7
Nc1[nH]c(C(=O)c2ccc(Br)cc2)c(-c2ccccn2)c1C(=O)NCCc1c[nH]c2ccccc12	.	17	.	40	.
Cc1ccc(NC(=O)Nc2ccc3c(c2)N(C)C(=O)CS3)nc1	-7	24	-7	49*	28
O=C(Nc1cc(S(=O)(=O)N2CCOCC2)ccc1Cl)c1ccncc1	-2	2	-4	-10	2

Screening data (PubChem BioAssay)
